Reference: ChEMBL document CHEMBL4007452, “Discovery of an Orally Selective Inhibitor of Signal Transducer and Activator of Transcription 3 Using Advanced Multiple Ligand Simultaneous Docking” (J Med Chem, 2017)
Active and inactive are the calls of the source. The rule behind the calls is not given here.

Columns and labels:
[1] = Antiproliferative activity against human UW288-1 cells after 24 hrs by MTT assay; format: functional, cell-based; details: UW288-1, 24 h
How it was run: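 Cells were seeded at 3000 per well and incubated 24 h at 37 °C. Compounds were added in triplicate with 10% FBS: 0.1-10 or 0.1-20 µM for cancer lines, 3.125-400 µM for MCF-10A. Viability was read by MTT absorbance at 595 nm, with IC50 fitted from the curves. DMSO stocks were 20 mM.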

[2] = molecular target: T1, Signal transducer and activator of transcription 1-alpha/beta (Homo sapiens) (UniProt P42224); assay: Binding affinity to STAT1 (unknown origin) after 30 mins by fluorescence polarization assay
T1 sequence (whole entry): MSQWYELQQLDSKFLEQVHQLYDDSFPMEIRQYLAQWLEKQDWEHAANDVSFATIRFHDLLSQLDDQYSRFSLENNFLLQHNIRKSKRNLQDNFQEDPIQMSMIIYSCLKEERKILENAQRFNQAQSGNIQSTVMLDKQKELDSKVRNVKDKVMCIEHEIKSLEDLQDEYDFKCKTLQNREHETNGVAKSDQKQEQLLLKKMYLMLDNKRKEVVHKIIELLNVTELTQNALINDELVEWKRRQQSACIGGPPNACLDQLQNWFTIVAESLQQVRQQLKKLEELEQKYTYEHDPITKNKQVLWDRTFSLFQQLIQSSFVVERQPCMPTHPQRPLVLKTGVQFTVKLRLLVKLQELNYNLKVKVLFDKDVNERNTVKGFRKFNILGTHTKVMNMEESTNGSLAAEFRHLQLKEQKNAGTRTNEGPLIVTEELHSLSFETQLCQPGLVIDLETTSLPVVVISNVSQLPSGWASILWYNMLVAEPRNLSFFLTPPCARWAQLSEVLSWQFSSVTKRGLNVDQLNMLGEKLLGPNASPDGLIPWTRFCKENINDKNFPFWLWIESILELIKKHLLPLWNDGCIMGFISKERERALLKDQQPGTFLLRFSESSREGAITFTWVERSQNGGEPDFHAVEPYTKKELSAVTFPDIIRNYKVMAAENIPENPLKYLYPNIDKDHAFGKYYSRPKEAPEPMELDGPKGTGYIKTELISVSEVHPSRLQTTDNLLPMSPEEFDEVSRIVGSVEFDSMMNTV
How it was run: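 A competitive fluorescence polarization assay measured displacement of fluorescent phosphopeptide from the SH2 domain of purchased STAT1 or STAT5 protein, using the corresponding peptides.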

[3] = molecular target: T1, Signal transducer and activator of transcription 1-alpha/beta (Homo sapiens); assay: Inhibition of STAT1 in human MDA-MB-231 cells assessed as reduction in STAT1 phosphorylation at Y701 site at 2.5 to 10 uM after 12 hrs by immunoblot analysis; format: cell-based
[4] = molecular target: T1, Signal transducer and activator of transcription 1-alpha/beta (Homo sapiens); assay: Inhibition of STAT1 in human MDA-MB-231 cells assessed as reduction in IFN-gamma-induced STAT1 phosphorylation at 2.5 to 5 uM preincubated for 2 hrs followed by IFN-gamma stimulation measured after 30 mins by Western blot analysis; format: cell-based
How it was run: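 MDA-MB-231 cells were allowed to adhere overnight, then serum-starved. They were pretreated 2 h with 2.5-5 µM compound or DMSO and stimulated with IFN-γ (50 ng/mL). Cells were harvested after 30 min and immunoblotted for P-STAT1(Y701) and T-STAT1.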

[5] = molecular target: Epidermal growth factor receptor (Homo sapiens) (UniProt P00533); assay: Inhibition of EGFR in human UW426 cells assessed as reduction in p-Akt level at 1 to 2.5 uM after 24 hrs by immunoblot analysis; format: cell-based
How it was run: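 UW426 cells at 60–80% confluence were treated 24 h at 1-2.5 µM with 10% FBS, against a DMSO control, then immunoblotted.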

[6] = molecular target: Epidermal growth factor receptor (Homo sapiens) (UniProt P00533); assay: Inhibition of EGFR in human MDA-MB-231 cells assessed as reduction in p-Akt level at 2.5 to 5 uM after 12 hrs by immunoblot analysis; format: cell-based
How it was run: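 MDA-MB-231 cells at 60–80% confluence were treated 12 h with 10% FBS at 2.5-10 µM or 2.5-5 µM, against a DMSO control. Whole-cell lysates were immunoblotted, with bands quantified as percent of control.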

Mus musculus [7] = assay: Toxicity in BALB/c nude mouse xenografted with human MDA-MB-231 cells assessed as reduction in body weight at 2.5 to 10 mg/kg, po qd administered for 32 days; format: organism-based; details: in vivo, 768 h
How it was run: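 MDA-MB-231 cells (5 x 10^6) were implanted s.c. in the flank of 6-week-old female athymic BALB/c nude mice. Oral dosing started at a tumor volume of about 100 mm3, with 8 mice per group and a saline vehicle control. […] Body weight was tracked over the 32-day treatment.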

Mus musculus [8] = assay: Toxicity in BALB/c nude mouse xenografted with human MDA-MB-231 cells assessed as heart damage at 2.5 to 10 mg/kg, po qd administered for 32 days by H&E staining based light microscopy; format: organism-based; details: in vivo, 768 h
How it was run: (§1)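 6-week-old female athymic SPF BALB/c nude mice received 5 x 10^6 MDA-MB-231 cells s.c. in the flank. Oral treatment began once tumors reached about 100 mm3, with 8 mice per group and a saline vehicle control. […] Treatment lasted 32 days. Heart, liver, spleen, lung and kidney were fixed 48 h in 10% neutral-buffered formaldehyde, paraffin-embedded, cut at 5 µm, H&E-stained and examined by light microscopy.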

Mus musculus [9] = assay: Toxicity in BALB/c nude mouse xenografted with human MDA-MB-231 cells assessed as liver damage at 2.5 to 10 mg/kg, po qd administered for 32 days by H&E staining based light microscopy; format: organism-based; details: in vivo, 768 h; how it was run: as §1
CCRF S-180 = assay: Anticancer activity against […] cells xenografted in BALB/c nude mouse assessed as reduction in tumor weight at 5 mg/kg, po measured after 21 days relative to vehicle control; format: functional; parameters: scale not given: the % may be the effect or the level left
How it was run: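 Male mice, 4 weeks old, given s.c. flank S180 mouse sarcoma cells (3 x 10^6). From day 2, 10 mice per group received saline vehicle, oral drug at 5 mg/kg, or i.p. drug at 1 mg/kg, each dissolved in saline. Therapy ran 21 days; tumor weight and body weight were recorded.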

[10] = AUC (0 to t) in Sprague-Dawley rat plasma at 1 mg/kg, iv measured after 24 hrs by UPLC analysis; format: ADME, organism-based; parameters: dose 1 mg/kg, time < 24 hr, route intravenous
How it was run: (§2)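 Rat plasma sampled from 2 min to 24 h after a single i.v. (1 mg/kg) or p.o. (10 mg/kg) dose. Parameters were derived from the concentration-time profiles. The bioanalytical method was validated to FDA guidelines for selectivity, linearity, LLOQ, accuracy, precision, recovery, matrix effect and stability.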

[11] = Tmax in Sprague-Dawley rat plasma at 10 mg/kg, po measured after 24 hrs by UPLC analysis; format: ADME, organism-based
How it was run: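 Rats dosed i.v. or p.o. Plasma concentrations followed from 2 min to 24 h after dosing. The bioanalytical method was validated to FDA guidelines for selectivity, linearity, LLOQ, accuracy, precision, recovery, matrix effect and stability.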

[12] = AUC (0 to t) in Sprague-Dawley rat plasma at 10 mg/kg, po measured after 24 hrs by UPLC analysis; format: ADME, organism-based; parameters: time < 24 hr, dose 10 mg/kg, route oral; how it was run: as §2
[13] = AUC (0 to infinity) in Sprague-Dawley rat plasma at 10 mg/kg, po measured after 24 hrs by UPLC analysis; format: ADME, organism-based; parameters: dose 10 mg/kg, route oral, time infinity; how it was run: as §2
[14] = molecular target: Signal transducer and activator of transcription 3 (Homo sapiens, UniProt P40763); details: 5 uM
Chain of Signal transducer and activator of transcription 3 (P40763 whole entry): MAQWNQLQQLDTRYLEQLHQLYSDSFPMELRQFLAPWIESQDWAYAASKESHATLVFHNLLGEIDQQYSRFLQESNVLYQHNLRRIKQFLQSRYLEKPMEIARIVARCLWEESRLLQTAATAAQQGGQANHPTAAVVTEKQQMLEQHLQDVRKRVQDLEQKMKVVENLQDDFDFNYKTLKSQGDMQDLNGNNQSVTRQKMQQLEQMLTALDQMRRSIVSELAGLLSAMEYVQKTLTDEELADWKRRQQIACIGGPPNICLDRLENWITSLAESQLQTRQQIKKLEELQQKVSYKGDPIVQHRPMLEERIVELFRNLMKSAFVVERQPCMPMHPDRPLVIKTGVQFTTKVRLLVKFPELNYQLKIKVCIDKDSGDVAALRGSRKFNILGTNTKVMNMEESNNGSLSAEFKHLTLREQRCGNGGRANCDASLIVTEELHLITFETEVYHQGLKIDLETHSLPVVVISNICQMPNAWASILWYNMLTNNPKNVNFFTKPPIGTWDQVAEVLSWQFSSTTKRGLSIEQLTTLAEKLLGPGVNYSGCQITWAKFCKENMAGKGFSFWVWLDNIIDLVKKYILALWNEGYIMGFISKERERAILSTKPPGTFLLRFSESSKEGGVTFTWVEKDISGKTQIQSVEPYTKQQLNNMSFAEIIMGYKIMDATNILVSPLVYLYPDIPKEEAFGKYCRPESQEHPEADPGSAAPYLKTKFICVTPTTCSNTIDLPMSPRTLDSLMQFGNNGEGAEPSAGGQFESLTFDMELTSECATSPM

Chain of Epidermal growth factor receptor (Homo sapiens) (P00533 whole entry): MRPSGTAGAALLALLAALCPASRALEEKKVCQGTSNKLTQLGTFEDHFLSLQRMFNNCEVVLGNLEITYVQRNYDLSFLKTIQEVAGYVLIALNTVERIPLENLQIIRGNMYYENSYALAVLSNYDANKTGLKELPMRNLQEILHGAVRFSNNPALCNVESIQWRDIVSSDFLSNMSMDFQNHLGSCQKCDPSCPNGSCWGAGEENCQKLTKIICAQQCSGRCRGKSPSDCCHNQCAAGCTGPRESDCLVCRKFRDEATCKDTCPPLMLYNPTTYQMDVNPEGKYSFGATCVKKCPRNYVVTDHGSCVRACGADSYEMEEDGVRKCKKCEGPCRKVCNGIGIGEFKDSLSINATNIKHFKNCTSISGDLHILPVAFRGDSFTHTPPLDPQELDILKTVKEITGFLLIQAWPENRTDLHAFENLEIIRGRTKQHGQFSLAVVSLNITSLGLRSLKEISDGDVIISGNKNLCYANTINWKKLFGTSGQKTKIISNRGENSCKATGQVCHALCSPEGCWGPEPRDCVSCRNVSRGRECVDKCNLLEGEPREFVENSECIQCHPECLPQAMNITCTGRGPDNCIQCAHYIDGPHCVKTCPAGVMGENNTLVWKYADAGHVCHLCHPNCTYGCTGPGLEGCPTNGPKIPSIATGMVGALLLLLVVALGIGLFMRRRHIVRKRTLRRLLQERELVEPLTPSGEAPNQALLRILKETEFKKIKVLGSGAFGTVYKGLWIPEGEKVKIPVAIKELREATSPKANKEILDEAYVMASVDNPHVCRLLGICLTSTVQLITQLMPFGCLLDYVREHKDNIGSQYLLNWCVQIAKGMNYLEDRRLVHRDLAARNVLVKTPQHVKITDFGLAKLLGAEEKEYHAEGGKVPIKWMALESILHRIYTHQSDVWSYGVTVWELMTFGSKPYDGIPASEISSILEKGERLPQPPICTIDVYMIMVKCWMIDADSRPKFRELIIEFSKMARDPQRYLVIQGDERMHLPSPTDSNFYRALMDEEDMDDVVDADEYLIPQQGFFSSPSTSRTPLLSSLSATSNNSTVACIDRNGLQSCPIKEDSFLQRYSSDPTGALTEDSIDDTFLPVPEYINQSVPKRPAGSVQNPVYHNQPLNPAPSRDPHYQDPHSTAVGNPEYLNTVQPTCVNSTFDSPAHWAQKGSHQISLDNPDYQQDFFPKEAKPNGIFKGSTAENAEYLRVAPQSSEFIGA

NS(=O)(=O)c1cccc2c1C(=O)C=C(Nc1ccccc1N1CCNCC1)C2=O
IC50 [1]: 2800 nM | Activity [2]: inactive | inhibition [3]: inactive | inhibition [4]: inactive | inhibition [5]: inactive | inhibition [6]: inactive | Activity (Mus musculus [7]): Non-Toxic | Activity (Mus musculus [8]): Non-Toxic | Activity (Mus musculus [9]): Non-Toxic | Activity (CCRF S-180): 72.74% | AUC(0-t) at 24 h [10]: 189 ng·h/mL | Tmax [11]: 30 min | AUC(0-t) at 24 h [12]: 850 ng·h/mL | AUC(0-inf) [13]: 889 ng·h/mL | inhibition [14]: Tde
